Assay outcomes from PubChem BioAssay.
Scp1 inh – Scp-1 phosphatase inhibitors, primary screen, biochemical, colorimetric, uHTS; AID 493091, 2011; Recombinant Scp1, phosphopeptide, malachite green phosphate absorbance; inhibition, % at 20 µM; actives 0.88% (n = 340,000); Carboxy-terminal domain RNA polymerase II polypeptide A small phosphatase 1 (Homo …;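 active = inhibition above about 50% at 20 µM, limit read from the data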;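 note: plate controls were DMSO wells with enzyme for no effect and wells lacking enzyme for full effect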
Target sequence (Q9GZU7 76-261 limits assumed): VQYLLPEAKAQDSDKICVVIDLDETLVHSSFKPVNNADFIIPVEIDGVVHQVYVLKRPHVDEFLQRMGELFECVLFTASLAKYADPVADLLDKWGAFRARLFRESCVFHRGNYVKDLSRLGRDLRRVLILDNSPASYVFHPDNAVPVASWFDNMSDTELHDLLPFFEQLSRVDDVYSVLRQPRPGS
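assay system = SCP-1 phosphatase catalytic domain, residues 76-261 | buffer or medium = 50 mM Tris acetate pH 5.5, 0.005% Tween-20, 10 mM MgCl2 | incubation = enzyme reaction 45 min at room temperature, colour 5 min, stabilisation 30 min | signal = Phosphate-binding colour reagent, absorbance read at 630 nm | measure = % inhibition at 20 µM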
SUMO1 PPI mod – modulators of SUMO1 protein-protein interactions, primary screen, biochemical, uHTS; actives 0.33% (n = 360,000); inhibition, % at 20 µM; AID 602429, 2012; Small ubiquitin-related modifier 1 (Homo sapiens), P63165; SUMO1 binding to a labelled peptide, TR-FRET, 1 h; in the data active = inhibition above about 37%
Target sequence (P63165 whole entry, looked up): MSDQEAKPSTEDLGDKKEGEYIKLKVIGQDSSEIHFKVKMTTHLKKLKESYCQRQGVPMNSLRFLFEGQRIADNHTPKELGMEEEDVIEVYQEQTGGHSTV
FAS TE block – FAS thioesterase domain inhibitors, primary screen, biochemical, fluorescence intensity, uHTS; AID 602261, 2012; inhibition, % at 15 µM; Fatty acid synthase (Homo sapiens), P49327; recombinant FAS-TE, OMFH fluorogenic substrate, fluorescence endpoint; actives 0.67% (n = 360,000);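 active = compounds whose normalised, plate-corrected inhibition of enzyme fluorescence in the single-dose primary screen is 50% or more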;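 note: 0% = DMSO with enzyme and 100% = substrate without enzyme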
STEP inh – STEP phosphatase inhibitors, primary screen, biochemical, fluorescence intensity, uHTS | Tyrosine-protein phosphatase non-receptor type 5 (Homo sapiens), P54829 | recombinant STEP, OMFP fluorogenic substrate | inhibition, % at 20 µM | actives 0.25% (n = 360,000);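 active = inhibition at 20 µM, scaled per plate between control wells, above about 37%, limit read from the data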;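 note: 0% = DMSO with enzyme and substrate and 100% = substrate only without enzyme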
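material = STEP tyrosine phosphatase | reagent = fluorogenic phosphatase substrate OMFP at 25 µM final | doses = single compound dose of 20 µM, 1% DMSO final | schedule = 20 min reaction, room temperature, in the dark | measured by = fluorescence, 480/540 nm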
LMPTP inh – LMPTP phosphatase inhibitors, primary screen, biochemical, fluorescence intensity, uHTS | Low molecular weight phosphotyrosine protein phosphatase (Homo sapiens), P24666 | recombinant LMPTP-A, OMFP fluorogenic substrate | inhibition, % at 20 µM | actives 0.22% (n = 360,000) | AID 651560, 2012;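 active = compounds that cut the enzyme signal by at least half of the control window in the single-dose screen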;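 note: plate controls were DMSO wells with enzyme plus substrate for no effect and substrate without enzyme for full effect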
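Test system – LMPTP-A phosphatase enzyme · Quantity – 0.625 nM LMPTP-A final · Reagent – OMFP substrate, 400 µM final · Dosing – one test concentration per compound, 20 µM, with 3% DMSO overall · Timing – 50 min enzyme reaction at room temperature, protected from light · Detection – fluorescence intensity · Controls – substrate-only low control, DMSO enzyme-plus-substrate high control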
FAS-TE conf – FAS thioesterase domain inhibitors, confirmation, biochemical, fluorescence intensity, single concentration; shares compounds with FAS TE block; recombinant FAS-TE, OMFH fluorogenic substrate; inhibition, % at 15 µM; actives 45% (n = 2,300); AID 624325, 2012;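 active = compounds inhibiting the enzyme by at least 50% at 15 µM in any one of the replicates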;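 note: 0% = enzyme with DMSO only and 100% = wells lacking enzyme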
* = called active by the depositor; . = not tested or not shown. In the library only some 1.9% were active in any assay of this set; here they are far more common.

SMILES	Scp1 inh	SUMO1 PPI mod	FAS TE block	STEP inh	LMPTP inh	FAS-TE conf
CC(=O)COC(=O)C1CCN(S(=O)(=O)c2cc([N+](=O)[O-])ccc2Cl)CC1	45	-13	3	10	3	.
CO[C@@H]1CN(C)C(=O)c2ccc(NC(=O)c3ccccc3F)cc2OC[C@@H](C)N(CC2CCOCC2)C[C@@H]1C	.	0	.	.	0	.
COc1ccc(-c2cc(=O)oc3c(C)c(OCc4nn[nH]n4)ccc23)cc1	-4	-14	62*	2	-1	69*
O=C(CSc1ncnc2c1nnn2Cc1ccccc1)NC1CCCCC1	-5	-1	58*	-2	0	49*
CCN1C(=O)[C@H]2[C@@H](c3ccc(-c4ccc(F)cc4)c(OC)c3)N[C@@](Cc3ccccc3)(C(=O)OC)[C@H]2C1=O	-6	0	90*	0	6	37
Cc1cc2c(cc1C)-n1nnnc1C(N(Cc1ccccc1)Cc1ccccc1)C(=O)N2 (configuration not stated)	.	1	.	.	2	.
CCOc1ncccc1C(=O)OCC(=O)c1ccc(F)cc1	-7	2	4	1	-1	.
O[C@H]1C[C@H](c2ccccc2)N(CC2CCCCC2)C[C@@H]1n1cc(C2CC2)nn1	.	10	65*	-1	1	65*
CC(C)(C)c1ccc(OCCSc2nc3ccccc3n2CC(=O)O)cc1	-14	5	78*	2	-1	87*
CCOC(=O)[C@@H]1[C@H]2COc3ccc(Br)cc3[C@@H]2N2C(=O)N(c3ccc(Br)cc3)C(=O)[C@@]12C	-21	2	37	0	1	.
Cc1cccc(C(=O)NCCC(=O)Nc2ccc(C)c(F)c2)c1	4	-1	5	1	1	.
O=C(/C=C/c1cccc([N+](=O)[O-])c1)NCCSCc1c(Cl)cccc1Cl	-16	-8	65*	4	3	53*
CCCC(C)c1nnc(NC(=O)c2cc(C(=O)OC)cc([N+](=O)[O-])c2)s1 (configuration not stated)	-8	-15	55*	26	3	58*
Cc1ccc(NC(=O)Nc2cccc([N+](=O)[O-])c2)cc1F	-8	-10	43	0	1	.
COc1ccc(N(C(=O)CCl)C(C(=O)NCCc2ccccc2)c2cccs2)cc1Cl (configuration not stated)	-10	0	64*	-1	0	33*
Cc1nn(-c2ccccc2)c2nc(-c3ccco3)cc(C(=O)O)c12	13	29	-2	-3	0	.
CC(C)N1CC(C(=O)Nc2ccc(C#N)cc2)CC1=O (configuration not stated)	-5	3	-4	3	0	.
CCn1c2ccccc2c2cc(NC(=O)C3CCN(S(=O)(=O)c4cccs4)CC3)ccc21	-6	-4	66*	1	2	25
COc1ccc(CNC(=O)CC2C[C@H](C(=O)N3CCOCC3)[C@@]3(CCC4CCCC4)c4[nH]c5ccccc5c4CCN3C2=O)cc1OC (some centres not stated)	-4	-20	77*	0	1	88*
Cc1ccc(N2C(=O)C3CC(c4ccccc4)=C4C5C=CC(C6C(=O)N(c7ccc(C)cc7C)C(=O)C56)C4C3C2=O)c(C)c1 (configuration not stated)	-9	-1	100*	-1	4	44*
O=C(Nc1nc2cc(Cl)ccc2s1)C1CCCN(S(=O)(=O)c2cccc3cccnc23)C1 (configuration not stated)	3	0	69*	2	4	14
CCCCn1nnnc1C(c1ccccc1OC(F)(F)F)N1CCN(C/C=C/c2ccccc2)CC1 (configuration not stated)	.	0	27	1	0	.
